Values after ≈ are worked out from the molar mass of the structure shown. Active and inactive are the calls of the source. The rule behind the calls is not given here.
Assays:
Candida albicans = experiment: Antimicrobial activity against Candida albicans ATCC 10231 after 24 hrs; assay type: functional; conditions: ATCC 10231, 24 h
In short: (§1)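 Yeast MIC by serial doubling dilution. Compounds were dissolved in acetone at a 5 mg/mL starting concentration into sterile-water wells. Inoculum was 1 × 10⁶ CFU/mL at 37 °C for 24 h plus a further 24 h. Then 0.2 mg/mL p-iodonitrotetrazolium violet was added and colour read after 24 h. MIC was the lowest concentration showing no growth. Acetone and amphotericin B (starting 0.01 mg/mL) served as controls. At least triplicate, on consecutive days.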

Cryptococcus neoformans [1] = experiment: Antimicrobial activity against Cryptococcus neoformans ATCC 90112 after 24 hrs; assay type: functional; conditions: ATCC 90112, 24 h; in short: as §1
Escherichia coli [2] = experiment: Antimicrobial activity against Escherichia coli ATCC 8739 after 6 hrs; assay type: functional; conditions: ATCC 8739, 6 h
In short: (§2)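 Broth microdilution MIC. Compounds were dissolved in acetone at a 5 mg/mL starting concentration, added to wells containing sterile water, then serially doubled down. Inoculum was 1 × 10⁶ CFU/mL, incubated 37 °C for 24 h. Then 0.2 mg/mL p-iodonitrotetrazolium violet was added and colour read after 6 h. MIC was the lowest concentration without growth. Acetone and ciprofloxacin (starting 0.01 mg/mL) served as controls. At least triplicate, on consecutive days.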

Klebsiella pneumoniae = experiment: Antimicrobial activity against Klebsiella pneumoniae ATCC 13831 after 6 hrs; assay type: functional; conditions: ATCC 13831, 6 h; in short: as §2
Bacillus cereus = experiment: Antimicrobial activity against Bacillus cereus ATCC 11778 after 6 hrs; assay type: functional; conditions: ATCC 11778, 6 h; in short: as §2
Staphylococcus aureus [3] = experiment: Antimicrobial activity against Staphylococcus aureus ATCC 6538 after 6 hrs; assay type: functional; conditions: ATCC 6538, 6 h; in short: as §2
Escherichia coli [4] = experiment: Antimicrobial activity against Escherichia coli ATCC 8739 at 1250 ug/mL after 6 hrs; assay type: functional, organism-based
Cryptococcus neoformans [5] = experiment: Antimicrobial activity against Cryptococcus neoformans ATCC 90112 at 1250 ug/mL after 24 hrs; assay type: functional, organism-based
Staphylococcus aureus [6] = experiment: Antimicrobial activity against Staphylococcus aureus ATCC 6538 at 1250 ug/mL after 6 hrs; assay type: functional, organism-based

For COc1ccc2[nH]cc(-c3ccccc3C(C)=O)c2c1, the MIC (Candida albicans) was 235 µg/mL (≈ 886 µM), the MIC (Cryptococcus neoformans [1]) was 39 µg/mL (≈ 147 µM) and the MIC (Escherichia coli [2]) was 313 µg/mL (≈ 1180 µM). The MIC (Klebsiella pneumoniae) was 313 µg/mL (≈ 1180 µM), the MIC (Bacillus cereus) was 156 µg/mL (≈ 588 µM) and the MIC (Staphylococcus aureus [3]) was 625 µg/mL (≈ 2360 µM).

With c1ccc2[nH]c(-c3cccc4ccccc34)cc2c1 the MIC (Candida albicans) was 156 µg/mL (≈ 641 µM), the MIC (Cryptococcus neoformans [1]) was 625 µg/mL (≈ 2570 µM) and the MIC (Escherichia coli [2]) was 938 µg/mL (≈ 3860 µM). It also gave an MIC (Klebsiella pneumoniae) of 313 µg/mL (≈ 1290 µM), an MIC (Bacillus cereus) of 625 µg/mL (≈ 2570 µM) and an MIC (Staphylococcus aureus [3]) of 625 µg/mL (≈ 2570 µM).

COc1ccc2[nH]cc(-c3ccccc3C)c2c1 gave an MIC (Candida albicans) of 117 µg/mL (≈ 493 µM), an MIC (Cryptococcus neoformans [1]) of 625 µg/mL (≈ 2630 µM) and an MIC (Escherichia coli [2]) of 313 µg/mL (≈ 1320 µM). The MIC (Klebsiella pneumoniae) was 313 µg/mL (≈ 1320 µM), the MIC (Bacillus cereus) was 19.5 µg/mL (≈ 82.2 µM) and the MIC (Staphylococcus aureus [3]) was 29.3 µg/mL (≈ 123 µM).

In the case of COc1ccc(-c2c[nH]c3ccccc23)cc1, the Activity (Escherichia coli [4]) is reported as “inactive”, the MIC (Candida albicans) is reported as 156 µg/mL (≈ 699 µM) and the MIC (Cryptococcus neoformans [1]) is reported as 78 µg/mL (≈ 349 µM). The MIC (Klebsiella pneumoniae) was 208 µg/mL (≈ 932 µM), the MIC (Bacillus cereus) was 625 µg/mL (≈ 2800 µM) and the MIC (Staphylococcus aureus [3]) was 469 µg/mL (≈ 2100 µM).

c1ccc(-c2cc3ccccc3[nH]2)cc1 [2-PHENYL-1H-INDOLE] was tested, and the MIC (Candida albicans) was 156 µg/mL (≈ 807 µM), the MIC (Cryptococcus neoformans [1]) was 625 µg/mL (≈ 3230 µM) and the MIC (Escherichia coli [2]) was 1250 µg/mL (≈ 6470 µM). For the same compound, the MIC (Klebsiella pneumoniae) was 313 µg/mL (≈ 1620 µM), the MIC (Bacillus cereus) was 625 µg/mL (≈ 3230 µM) and the MIC (Staphylococcus aureus [3]) was 469 µg/mL (≈ 2430 µM).

For COc1ccc(-c2cc3cc(OC)ccc3[nH]2)cc1, the Activity (Escherichia coli [4]) was “inactive”, the MIC (Candida albicans) was 235 µg/mL (≈ 928 µM) and the MIC (Klebsiella pneumoniae) was 313 µg/mL (≈ 1240 µM). The MIC (Bacillus cereus) was 313 µg/mL (≈ 1240 µM) and the MIC (Staphylococcus aureus [3]) was 625 µg/mL (≈ 2470 µM).

COc1ccc2[nH]c(-c3ccccc3C)cc2c1 gave an MIC (Candida albicans) of 313 µg/mL (≈ 1320 µM), an MIC (Escherichia coli [2]) of 468 µg/mL (≈ 1970 µM) and an MIC (Klebsiella pneumoniae) of 313 µg/mL (≈ 1320 µM). The MIC (Bacillus cereus) was 156 µg/mL (≈ 657 µM) and the MIC (Staphylococcus aureus [3]) was 235 µg/mL (≈ 990 µM).

For COc1ccc2[nH]c(-c3ccccc3)cc2c1, the Activity (Escherichia coli [4]) was “inactive”, the MIC (Candida albicans) was 469 µg/mL (≈ 2100 µM) and the Activity (Cryptococcus neoformans [5]) was “inactive”. It also gave an MIC (Klebsiella pneumoniae) of 469 µg/mL (≈ 2100 µM), an MIC (Bacillus cereus) of 3.9 µg/mL (≈ 17.5 µM) and an MIC (Staphylococcus aureus [3]) of 156 µg/mL (≈ 699 µM).

In the case of COc1ccc2[nH]c(-c3cc(OC)c(OC)c(OC)c3)cc2c1, the MIC (Candida albicans) is reported as 156 µg/mL (≈ 498 µM), the MIC (Cryptococcus neoformans [1]) is reported as 32.5 µg/mL (≈ 104 µM) and the MIC (Escherichia coli [2]) is reported as 625 µg/mL (≈ 1990 µM). The MIC (Klebsiella pneumoniae) was 313 µg/mL (≈ 999 µM), the MIC (Bacillus cereus) was 156 µg/mL (≈ 498 µM) and the MIC (Staphylococcus aureus [3]) was 313 µg/mL (≈ 999 µM).

With COc1ccc2[nH]cc(-c3cc(OC)c(OC)c(OC)c3)c2c1 the MIC (Candida albicans) was 313 µg/mL (≈ 999 µM), the MIC (Cryptococcus neoformans [1]) was 29.3 µg/mL (≈ 93.5 µM) and the MIC (Escherichia coli [2]) was 313 µg/mL (≈ 999 µM). The MIC (Klebsiella pneumoniae) was 313 µg/mL (≈ 999 µM), the MIC (Bacillus cereus) was 156 µg/mL (≈ 498 µM) and the MIC (Staphylococcus aureus [3]) was 313 µg/mL (≈ 999 µM).

COc1cc(-c2c[nH]c3ccccc23)cc(OC)c1OC was tested, and the MIC (Candida albicans) was 313 µg/mL (≈ 1100 µM), the MIC (Cryptococcus neoformans [1]) was 29.3 µg/mL (≈ 103 µM) and the Activity (Staphylococcus aureus [6]) was “inactive”. The MIC (Escherichia coli [2]) was 313 µg/mL (≈ 1100 µM), the MIC (Klebsiella pneumoniae) was 313 µg/mL (≈ 1100 µM) and the MIC (Bacillus cereus) was 235 µg/mL (≈ 829 µM).

In the case of COc1cc(-c2c[nH]c3ccccc23)c(OC)cc1Br, the MIC (Candida albicans) is reported as 156 µg/mL (≈ 470 µM), the MIC (Cryptococcus neoformans [1]) is reported as 261 µg/mL (≈ 786 µM) and the MIC (Escherichia coli [2]) is reported as 469 µg/mL (≈ 1410 µM). It also gave an MIC (Klebsiella pneumoniae) of 313 µg/mL (≈ 942 µM), an MIC (Bacillus cereus) of 235 µg/mL (≈ 707 µM) and an MIC (Staphylococcus aureus [3]) of 156 µg/mL (≈ 470 µM).

COc1ccc(-c2cc3ccccc3[nH]2)cc1 showed an MIC (Candida albicans) of 156 µg/mL (≈ 699 µM), an MIC (Cryptococcus neoformans [1]) of 58.5 µg/mL (≈ 262 µM) and an MIC (Escherichia coli [2]) of 625 µg/mL (≈ 2800 µM). The MIC (Klebsiella pneumoniae) was 313 µg/mL (≈ 1400 µM), the MIC (Bacillus cereus) was 156 µg/mL (≈ 699 µM) and the MIC (Staphylococcus aureus [3]) was 635 µg/mL (≈ 2840 µM).

COc1cc(-c2cc3ccccc3[nH]2)cc(OC)c1OC showed an MIC (Candida albicans) of 117 µg/mL (≈ 413 µM), an MIC (Cryptococcus neoformans [1]) of 313 µg/mL (≈ 1100 µM) and an MIC (Escherichia coli [2]) of 313 µg/mL (≈ 1100 µM). For the same compound, the MIC (Klebsiella pneumoniae) was 391 µg/mL (≈ 1380 µM), the MIC (Bacillus cereus) was 20 µg/mL (≈ 70.6 µM) and the MIC (Staphylococcus aureus [3]) was 469 µg/mL (≈ 1660 µM).

With c1ccc(-c2c[nH]c3ccccc23)cc1 [3-PHENYLINDOLE] the MIC (Candida albicans) was 19.5 µg/mL (≈ 101 µM), the MIC (Cryptococcus neoformans [1]) was 65.1 µg/mL (≈ 337 µM) and the MIC (Escherichia coli [2]) was 156 µg/mL (≈ 807 µM). For the same compound, the MIC (Klebsiella pneumoniae) was 469 µg/mL (≈ 2430 µM), the MIC (Bacillus cereus) was 19.5 µg/mL (≈ 101 µM) and the MIC (Staphylococcus aureus [3]) was 39 µg/mL (≈ 202 µM).

COc1ccc(-c2c[nH]c3ccc(OC)cc23)cc1 showed an MIC (Candida albicans) of 156 µg/mL (≈ 616 µM), an MIC (Cryptococcus neoformans [1]) of 29.3 µg/mL (≈ 116 µM) and an MIC (Escherichia coli [2]) of 521 µg/mL (≈ 2060 µM). The MIC (Klebsiella pneumoniae) was 261 µg/mL (≈ 1030 µM), the MIC (Bacillus cereus) was 156 µg/mL (≈ 616 µM) and the MIC (Staphylococcus aureus [3]) was 313 µg/mL (≈ 1240 µM).

COc1ccc2[nH]cc(-c3ccccc3)c2c1 was tested, and the MIC (Candida albicans) was 78 µg/mL (≈ 349 µM), the MIC (Cryptococcus neoformans [1]) was 235 µg/mL (≈ 1050 µM) and the MIC (Escherichia coli [2]) was 625 µg/mL (≈ 2800 µM). The MIC (Klebsiella pneumoniae) was 313 µg/mL (≈ 1400 µM), the MIC (Bacillus cereus) was 15.6 µg/mL (≈ 69.9 µM) and the MIC (Staphylococcus aureus [3]) was 39.1 µg/mL (≈ 175 µM).

COc1ccc2[nH]cc(-c3ccccc3C=O)c2c1 gave an MIC (Candida albicans) of 156 µg/mL (≈ 621 µM), an MIC (Cryptococcus neoformans [1]) of 313 µg/mL (≈ 1250 µM) and an MIC (Escherichia coli [2]) of 235 µg/mL (≈ 935 µM). It also gave an MIC (Klebsiella pneumoniae) of 313 µg/mL (≈ 1250 µM), an MIC (Bacillus cereus) of 78 µg/mL (≈ 310 µM) and an MIC (Staphylococcus aureus [3]) of 156 µg/mL (≈ 621 µM).
